{"data": "Results of several laboratories", "observed": "metabolic stability", "species": "mouse", "sample": "liver microsomes", "note": "Lines come from different studies, so protocols differ."}
{"conditions": "1 µM, pH 7.4", "microsomal CLint": "16.7 µL/min/mg", "SMILES": "CC(C)(C)OC(=O)N1CCC(Oc2ccc3c(=O)c4c(F)cc(Cl)cc4[nH]c3c2)C1 (stereo not drawn)"}
{"microsomal CLint": "< 9.6 µL/min/mg", "SMILES": "CC(C)n1ncc2c(C(=O)NCC3(C)CNC3)cc(C3CC3)nc21"}
{"conditions": "1 µM, pH 7.4", "microsomal CLint": "7.26 µL/min/mg", "SMILES": "O=c1c2ccc(OCc3cccc(OC(F)(F)F)c3)cc2[nH]c2cc(F)cc(Cl)c12"}
{"microsomal CLint": "19.1 µL/min/mg", "SMILES": "CC(C)n1ncc2c(C(=O)NC(C)(C)CN)cc(C3CC3)nc21"}
{"microsomal CLint": "41 µL/min/mg", "SMILES": "CCN(CC)CCNC(=O)c1c(C)[nH]c(/C=C2\\C(=O)Nc3ccc(F)cc32)c1C"}
{"microsomal CLint": "< 7 µL/min/mg", "SMILES": "O=C1NC2(CCS(=O)(=O)CC2)C(=O)N1c1ccc(F)c(C(F)(F)F)c1"}
{"conditions": "1 µM, pH 7.4", "microsomal CLint": "81.9 µL/min/mg", "SMILES": "CCCN(CCC)CCNc1ccc2c(=O)c3c([nH]c2c1)CCCC3"}
{"microsomal CLint": "< 7 µL/min/mg", "SMILES": "CC1(C)NC(=O)N(c2ccc(F)c(CC(F)(F)F)c2)C1=O"}
{"conditions": "1 µM, pH 7.4", "microsomal CLint": "619 µL/min/mg", "SMILES": "CONC(=O)c1cccc2c1cc(C)n2-c1nc2c(c(NCc3ccccc3)n1)CCCN2"}
{"microsomal CLint": "31.2 µL/min/mg", "SMILES": "O=C(O)Cc1ccccc1Nc1c(Cl)cccc1Cl"}
{"microsomal CLint": "< 7 µL/min/mg", "SMILES": "CCS(=O)(=O)N1CCC2(CC1)NC(=O)N(c1ccc(F)c(C(F)(F)F)c1)C2=O"}
{"conditions": "1 µM, pH 7.4", "microsomal CLint": "19.7 µL/min/mg", "SMILES": "O=c1c2c([nH]c3cc(OCc4ccc(OC(F)(F)F)cc4)ccc13)CCCC2"}
{"microsomal CLint": "49.1 µL/min/mg", "SMILES": "CC(C)c1cc(C(=O)NCCN2CCCC2)c2cnn(C(C)C)c2n1"}
{"microsomal CLint": "< 7 µL/min/mg", "SMILES": "CC1(C)NC(=O)N(c2cccc(C(F)(F)F)n2)C1=O"}
{"conditions": "1 µM, pH 7.4", "microsomal CLint": "34.1 µL/min/mg", "SMILES": "CCCN(CCC)CCCOc1ccc2c(=O)c3c([nH]c2c1)CCCC3"}
{"microsomal CLint": "15.7 µL/min/mg", "SMILES": "Cc1[nH]c(C)c(S(=O)(=O)Nc2ccc(C(F)(F)F)c(Cl)c2Cl)c1C(=O)N1CCC(F)(F)C1"}
{"conditions": "1 µM, pH 7.4", "microsomal CLint": "17.7 µL/min/mg", "SMILES": "CCN(CC)CCOc1ccc2c(=O)c3c([nH]c2c1)CCCC3"}
{"microsomal CLint": "< 7 µL/min/mg", "SMILES": "CC1(C)NC(=O)N(c2ccc3c(c2)OC(F)(F)O3)C1=O"}
